From ChEMBL document CHEMBL1123468, “Synthesis and antiviral activity of (E)-5-(2-bromovinyl)uracil and (E)-5-(2-bromovinyl)uridine” (1986)
≈ marks a conversion by molar mass, not a printed value.

Experiments:
BSC-1 = experiment: The compound was tested for its antiviral activity against HSV-1 (KOS) virus in BS-C-1A cell line; assay type: functional, Cercopithecidae; details: Chlorocebus aethiops
Method in brief: (§1)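 Virus-induced cytopathogenicity in cell culture, scored microscopically. The value is the minimum concentration that cuts viral cytopathogenicity by 50%. Normal cell morphology was also checked microscopically at up to 400 μg/mL.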

E6SM [1] = experiment: The concentration required to reduce the cytopathogenicity of HSV-1 (KOS) in E6SM cell culture by 50% in presence of 50 ug/mL concentrations of benzylacyclouridine; assay type: functional; details: Homo sapiens
Method in brief: (§2)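 E6SM cultures were infected with HSV-1 strain KOS. 6-Aminothymine or benzylacyclouridine was present in the medium together with the test compound. The value is the minimum concentration giving 50% reduction of viral cytopathogenicity, scored by the earlier-described cytopathogenicity inhibition procedure.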

E6SM [2] = experiment: The concentration required to reduce the cytopathogenicity of HSV-1 (KOS) in E6SM cell culture by 50% in presence of 10 ug/mL dThd; assay type: functional; details: Homo sapiens
Method in brief: (§3)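 E6SM cells infected with HSV-1 (KOS), with dThd added to the culture medium at the stated concentration. The value is the minimum concentration that reduces viral cytopathogenicity by 50%.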

HeLa [3] = experiment: The concentration required to reduce the cytopathogenicity of HSV-1 (KOS) in HeLa cell culture by 50% in presence of 4 ug/m concentrations of 6-aminothymine; assay type: functional; details: Homo sapiens
E6SM [4] = experiment: The compound was tested for its antiviral activity against HSV-1 (F) virus in E6SM cell culture; assay type: functional; details: Homo sapiens; method in brief: as §1
E6SM [5] = experiment: The compound was tested for its antiviral activity against HSV-2 (196) virus in E6SM cell culture; assay type: functional; details: Homo sapiens; method in brief: as §1
E6SM [6] = experiment: The compound was tested for its antiviral activity against HSV-2 (Lyons) virus in E6SM cell culture; assay type: functional; details: Homo sapiens; method in brief: as §1
E6SM [7] = experiment: The compound was tested for its antiviral activity against HSV-1 (McIntyre) virus in E6SM cell culture; assay type: functional; details: Homo sapiens; method in brief: as §1
Vero = experiment: The compound was tested for its antiviral activity against HSV-1 (KOS) virus in vero cell line; assay type: functional; details: Chlorocebus sabaeus; method in brief: as §1
E6SM [8] = experiment: The compound was tested for its antiviral activity against TK-HSV-1 (B2006) virus in E6SM cell culture; assay type: functional; details: Homo sapiens; method in brief: as §1
E6SM [9] = experiment: The compound was tested for its antiviral activity against HSV-1 (KOS) virus in E6SM cell culture; assay type: functional; details: Homo sapiens; method in brief: as §1
E6SM [10] = experiment: The compound was tested for its antiviral activity against HSV-2 (G) virus in E6SM cell culture; assay type: functional; details: Homo sapiens; method in brief: as §1
E6SM [11] = experiment: The concentration required to reduce the cytopathogenicity of HSV-1 (KOS) in E6SM cell culture by 50% in presence of 100 ug/mL concentrations of 6-aminothymine; assay type: functional; details: Homo sapiens
Method in brief: (§4)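 E6SM cells infected with HSV-1 (KOS), with 6-aminothymine or benzylacyclouridine added to the medium at the stated concentration. The value is the minimum concentration that reduces viral cytopathogenicity by 50%.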

M21 = experiment: The compound was tested for its antiviral activity against HSV-1 (KOS) virus in M-21 (GM137) cell line,; assay type: functional; details: Homo sapiens; method in brief: as §1
E6SM [12] = experiment: The concentration required to reduce the cytopathogenicity of HSV-1 (KOS) in E6SM cell culture by 50% in presence of 100 ug/mL dThd; assay type: functional; details: Homo sapiens; method in brief: as §3
E6SM [13] = experiment: The concentration required to reduce the cytopathogenicity of HSV-1 (KOS) in E6SM cell culture by 50% in presence of absence of concentrations of benzylacyclouridine; assay type: functional; details: Homo sapiens
E1 SM = experiment: The compound was tested for its antiviral activity against HSV-1 (KOS) virus in E1SM cell line; assay type: functional, Homo sapiens; method in brief: as §1
E6SM [14] = experiment: The concentration required to reduce the cytopathogenicity of HSV-1 (KOS) in E6SM cell culture by 50% in presence of 20 ug/m concentrations of 6-aminothymine; assay type: functional; details: Homo sapiens; method in brief: as §4
E6SM [15] = experiment: The concentration required to reduce the cytopathogenicity of HSV-1 (KOS) in E6SM cell culture by 50% in presence of 10 ug/mL concentrations of benzylacyclouridine; assay type: functional; details: Homo sapiens; method in brief: as §4
HSF (VGS) = experiment: The compound was tested for its antiviral activity against HSV-1 (KOS) virus in HSF (VGS) cell line; assay type: functional; details: Homo sapiens; method in brief: as §1
E6SM [16] = experiment: The compound was tested for its antiviral activity against HSV-1 (KOS) virus in E6SM cell line; assay type: functional; details: Homo sapiens; method in brief: as §1
E6SM [17] = experiment: The concentration required to reduce the cytopathogenicity of HSV-1 (KOS) in E6SM cell culture by 50% in presence of 300 ug/mL dThd; assay type: functional; details: Homo sapiens
Method in brief: (§5)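 Thymidine (dThd) was added to the E6SM culture medium alongside the test compound, and cells were infected with HSV-1 strain KOS. The endpoint is the minimum inhibitory concentration that reduces viral cytopathogenicity by 50%. The cytopathogenicity inhibition procedure follows the earlier-described method.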

E6SM [18] = experiment: The concentration required to reduce the cytopathogenicity of HSV-1 (KOS) in E6SM cell culture by 50% in presence of 30 ug/mL dThd; assay type: functional; details: Homo sapiens; method in brief: as §5
HeLa [19] = experiment: The concentration required to reduce the cytopathogenicity of HSV-1 (KOS) in HeLa cell culture by 50% in presence of 20 ug/m concentrations of 6-aminothymine; assay type: functional; details: Homo sapiens
HeLa [20] = experiment: The compound was tested for its antiviral activity against HSV-1 (KOS) virus in HeLa cell line; assay type: functional; details: Homo sapiens; method in brief: as §1
PRK = experiment: The compound was tested for its antiviral activity against HSV-1 (KOS) virus in PRK cell line; assay type: functional; details: Oryctolagus cuniculus
Method in brief: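 Primary rabbit kidney cells infected with HSV-1 (KOS). The value is the minimum concentration that cuts viral cytopathogenicity by 50%. Cytotoxicity was judged as microscopically detectable alteration of cell morphology at up to 400 μg/mL.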

HeLa [21] = experiment: The concentration required to reduce the cytopathogenicity of HSV-1 (KOS) in HeLa cell culture by 50% in presence of absence concentrations of 6-aminothymine; assay type: functional; details: Homo sapiens
HEp-2 = experiment: The compound was tested for its antiviral activity against HSV-1 (KOS) virus in HEp-2M cell line; assay type: functional; details: Homo sapiens; method in brief: as §1
E6SM [22] = experiment: The concentration required to reduce the cytopathogenicity of HSV-1 (KOS) in E6SM cell culture by 50% in presence of 1 ug/mL dThd; assay type: functional; details: Homo sapiens; method in brief: as §3
E6SM [23] = experiment: The compound was tested for its antiviral activity against vaccinia virus in E6SM cell culture; assay type: functional; details: Homo sapiens; method in brief: as §1
E6SM [24] = experiment: The concentration required to reduce the cytopathogenicity of HSV-1 (KOS) in E6SM cell culture by 50% in presence of 4 ug/m concentrations of 6-aminothymine; assay type: functional; details: Homo sapiens; method in brief: as §2
T-21 (LR) = experiment: The compound was tested for its antiviral activity against HSV-1 (KOS) virus in T-21 (LR) cell line; assay type: functional; details: Homo sapiens; method in brief: as §1
E6SM [25] = experiment: The concentration required to reduce the cytopathogenicity of HSV-1 (KOS) in E6SM cell culture by 50% in absence of dThd; assay type: functional; details: Homo sapiens; method in brief: as §3
[26] = The concentration required to reduce the cytopathogenicity of HSV-1 (KOS) in PRK cell culture by 50% in presence of 100 ug/mL concentrations of 6-aminothymine; assay type: functional; details: Oryctolagus cuniculus
Method in brief: (§6)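 The cells were primary rabbit kidney (PRK) cultures infected with HSV-1 strain KOS, with 6-aminothymine co-present in the medium. The value is the minimum inhibitory concentration that reduces viral cytopathogenicity by 50%, using the previously described cytopathogenicity inhibition method.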

Mo = experiment: The compound was tested for its antiviral activity against HSV-1 (KOS) virus in MO cell line; assay type: functional; details: Homo sapiens; method in brief: as §1
E6SM [27] = experiment: The compound was tested for its antiviral activity against vesicular stomatitis virus in E6SM cell culture; assay type: functional; details: Homo sapiens; method in brief: as §1
[28] = The concentration required to reduce the cytopathogenicity of HSV-1 (KOS) in PRK cell culture by 50% in presence of 20 ug/mL concentrations of 6-aminothymine; assay type: functional; details: Oryctolagus cuniculus; method in brief: as §6
E6SM [29] = experiment: The concentration required to reduce the cytopathogenicity of HSV-1 (KOS) in E6SM cell culture by 50% in presence of absence of concentrations of 6-aminothymine; assay type: functional; details: Homo sapiens
HeLa [30] = experiment: The concentration required to reduce the cytopathogenicity of HSV-1 (KOS) in HeLa cell culture by 50% in presence of 100 ug/m concentrations of 6-aminothymine; assay type: functional; details: Homo sapiens
[31] = The concentration required to reduce the cytopathogenicity of HSV-1 (KOS) in PRK cell culture by 50% in presence of 40 ug/mL concentrations of 6-aminothymine; assay type: functional; details: Oryctolagus cuniculus; method in brief: as §6
BALB/3T3 = experiment: The compound was tested for its antiviral activity against HSV-1 (KOS) virus in BALB/3T3 cell line; details: Mus musculus
E6SM [32] = experiment: The concentration required to reduce the cytopathogenicity of HSV-1 (KOS) in E6SM cell culture by 50% in presence of 3 ug/mL dThd; assay type: functional; details: Homo sapiens; method in brief: as §3
[33] = The concentration required to reduce the cytopathogenicity of HSV-1 (KOS) in PRK cell culture absence concentrations of 6-aminothymine; assay type: functional; details: Oryctolagus cuniculus

O=c1[nH]c(=O)n([C@@H]2O[C@H](CO)[C@@H](O)[C@H]2O)cc1/C=C/Br
MIC50 (BSC-1): > 400 µg/mL | MIC50 (E6SM [1]): 10 µg/mL | MIC50 (E6SM [2]): 70 µg/mL | MIC50 (HeLa [3]): 0.4 µg/mL | MIC50 (E6SM [4]): 7 µg/mL (≈ 20 µM) | MIC50 (E6SM [5]): > 400 µg/mL | MIC50 (E6SM [6]): > 400 µg/mL | MIC50 (E6SM [7]): 2 µg/mL (≈ 5.73 µM) | MIC50 (Vero): > 400 µg/mL | MIC50 (E6SM [8]): > 200 µg/mL | MIC50 (E6SM [9]): 4 µg/mL (≈ 11.5 µM) | MIC50 (E6SM [10]): > 400 µg/mL | MIC50 (E6SM [11]): 4 µg/mL | MIC50 (M21): 4 µg/mL (≈ 11.5 µM) | MIC50 (E6SM [12]): > 400 µg/mL | MIC50 (E6SM [13]): 4 µg/mL | MIC50 (E1 SM): 1 µg/mL (≈ 2.86 µM) | MIC50 (E6SM [14]): 3 µg/mL | MIC50 (E6SM [15]): 4 µg/mL | MIC50 (HSF (VGS)): 1 µg/mL (≈ 2.86 µM) | MIC50 (E6SM [16]): 4 µg/mL (≈ 11.5 µM) | MIC50 (E6SM [17]): > 400 µg/mL | MIC50 (E6SM [18]): > 400 µg/mL | MIC50 (HeLa [19]): 0.4 µg/mL | MIC50 (HeLa [20]): 0.4 µg/mL (≈ 1.15 µM) | MIC50 (PRK): 7 µg/mL (≈ 20 µM) | MIC50 (HeLa [21]): 0.2 µg/mL | MIC50 (HEp-2): 150 µg/mL (≈ 430 µM) | MIC50 (E6SM [22]): 7 µg/mL | MIC50 (E6SM [23]): > 400 µg/mL | MIC50 (E6SM [24]): 3 µg/mL | MIC50 (T-21 (LR)): 10 µg/mL (≈ 28.6 µM) | MIC50 (E6SM [25]): 7 µg/mL (≈ 20 µM) | MIC50 [26]: 10 µg/mL | MIC50 (Mo): > 400 µg/mL | MIC50 (E6SM [27]): > 400 µg/mL | MIC50 [28]: 10 µg/mL | MIC50 (E6SM [29]): 4 µg/mL | MIC50 (HeLa [30]): 1 µg/mL | MIC50 [31]: 10 µg/mL | MIC50 (BALB/3T3): > 400 µg/mL | MIC50 (E6SM [32]): 4 µg/mL | MIC50 [33]: 10 µg/mL (≈ 28.6 µM)
